{"source": "ChEMBL document CHEMBL1212764", "about": "“Antimicrobial resistance in Haemophilus influenzae respiratory tract isolates in Korea: results of a nationwide acute respiratory infections surveillance” (2010)", "assay_type_in_all_cases": "functional", "key": {"[1]": {"test_system": "Haemophilus influenzae", "test": "Antimicrobial activity against Haemophilus influenzae isolate by broth microdilution method", "outline": "(§1)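 Broth microdilution MIC in freshly prepared Haemophilus test medium per 2008 CLSI guidelines; H. influenzae ATCC 49247 and ATCC 49766 as control strains. Isolates from outpatient nasal aspirates (no prior antibiotics), cultured on blood agar with S. aureus streak and chocolate agar. PBP3 substitutions deduced from ftsI sequencing against the Rd strain; β-lactamase genes (TEM-1, ROB-1) detected by PCR.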"}, "[2]": {"test_system": "Haemophilus influenzae", "test": "Antimicrobial activity against beta-lactamase-negative, ampicillin-sensitive Haemophilus influenzae by broth microdilution method", "outline": "as §1"}, "[3]": {"test_system": "Haemophilus influenzae", "test": "Antimicrobial activity against Beta-lactamase-positive, ampicillin-resistant Haemophilus influenzae by broth microdilution method", "outline": "as §1"}, "[4]": {"test_system": "Haemophilus influenzae", "test": "Antimicrobial activity against Beta-lactamase-negative, ampicillin-resistant Haemophilus influenzae by broth microdilution method", "outline": "as §1"}, "[5]": {"test_system": "Haemophilus influenzae", "test": "Antimicrobial activity against Beta-lactamase-positive, ampicillin-cluvulanate-resistant Haemophilus influenzae by broth microdilution method", "outline": "as §1"}, "[6]": {"test_system": "Haemophilus influenzae", "test": "Antimicrobial activity against Beta-lactamase-negative, ampicillin-resistant Haemophilus influenzae with Asp350Asn, Ser357Asp, Met377Ile, Ser385Thr, Arg517His substitutions in penicillin-binding protein 3 by broth microdilution method", "outline": "as §1"}, "[7]": {"test_system": "Haemophilus influenzae", "test": "Antimicrobial activity against Beta-lactamase-negative, ampicillin-resistant Haemophilus influenzae with Gly490Glu, Asn526Lys substitutions in penicillin-binding protein 3 by broth microdilution method", "outline": "as §1"}, "[8]": {"test_system": "Haemophilus influenzae", "test": "Antimicrobial activity against Beta-lactamase-negative, ampicillin-resistant Haemophilus influenzae with Asp350Asn, Met377Ile, Asn526Lys substitutions in penicillin-binding protein 3 by broth microdilution method", "outline": "as §1"}, "[9]": {"test_system": "Haemophilus influenzae", "test": "Antimicrobial activity against Beta-lactamase-negative, ampicillin-resistant Haemophilus influenzae with Asp350Asn, Met377Ile, Gly490Glu, Asn526Lys substitutions in penicillin-binding protein 3 by broth microdilution method", "outline": "as §1"}, "[10]": {"test_system": "Haemophilus influenzae", "test": "Antimicrobial activity against Beta-lactamase-negative, ampicillin-resistant Haemophilus influenzae with Ala502Val, Asn526Lys substitutions in penicillin-binding protein 3 by broth microdilution method", "outline": "as §1"}, "[11]": {"test_system": "Haemophilus influenzae", "test": "Antimicrobial activity against Beta-lactamase-negative, ampicillin-resistant Haemophilus influenzae with Asp350Asn, Met377Ile, Ala502Val, Asn526Lys substitutions in penicillin-binding protein 3 by broth microdilution method", "outline": "as §1"}, "[12]": {"test_system": "Haemophilus influenzae", "test": "Antimicrobial activity against Beta-lactamase-negative, ampicillin-resistant Haemophilus influenzae with Asp350Asn, Met377Ile, Gly490Glu, Ala502Val, Asn526Lys substitutions in penicillin-binding protein 3 by broth microdilution method", "outline": "as §1"}, "[13]": {"test_system": "Haemophilus influenzae", "test": "Antimicrobial activity against Beta-lactamase-negative, ampicillin-resistant Haemophilus influenzae with Ser311Pro, Ala502Thr, Asn526Lys substitutions in penicillin-binding protein 3 by broth microdilution method", "outline": "as §1"}, "[14]": {"test_system": "Haemophilus influenzae", "test": "Antimicrobial activity against Beta-lactamase-negative, ampicillin-resistant Haemophilus influenzae with Ile449Val, Ala502Thr, Asn526Lys substitutions in penicillin-binding protein 3 by broth microdilution method", "outline": "as §1"}, "[15]": {"test_system": "Haemophilus influenzae", "test": "Antimicrobial activity against Beta-lactamase-negative, ampicillin-resistant Haemophilus influenzae with Asp350Asn, Ser357Asp, Met377Ile, Ser385Thr, Ala502Thr, Asn526Lys substitutions in penicillin-binding protein 3 by broth microdilution method", "outline": "as §1"}, "[16]": {"test_system": "Haemophilus influenzae", "test": "Antimicrobial activity against Beta-lactamase-negative, ampicillin-resistant Haemophilus influenzae with Asp350Asn, Ser357Asp, Ser385Thr, Leu389Phe, Ala502Thr, Asn526Lys substitutions in penicillin-binding protein 3 by broth microdilution method", "outline": "as §1"}, "[17]": {"test_system": "Haemophilus influenzae", "test": "Antimicrobial activity against Beta-lactamase-negative, ampicillin-resistant Haemophilus influenzae with Ile449Val, Asn526Lys substitutions in penicillin-binding protein 3 by broth microdilution method", "outline": "as §1"}, "[18]": {"test_system": "Haemophilus influenzae", "test": "Antimicrobial activity against Beta-lactamase-negative, ampicillin-resistant Haemophilus influenzae with Asp350Asn, Ser357Asp, Met377Ile, Ser385Thr, Leu389Phe, substitutions in penicillin-binding protein 3 by broth microdilution method", "outline": "as §1"}, "[19]": {"test_system": "Haemophilus influenzae", "test": "Antimicrobial activity against Beta-lactamase-negative, ampicillin-resistant Haemophilus influenzae with penicillin-binding protein 3 by broth microdilution method", "outline": "as §1"}, "[20]": {"test_system": "Haemophilus influenzae", "test": "Antimicrobial activity against Beta-lactamase-positive, ampicillin-cluvulanate-resistant Haemophilus influenzae with Asp350Asn, Ser357Asp, Met377Ile, Ser385Thr, Arg517His substitutions in penicillin-binding protein 3 by broth microdilution method", "outline": "as §1"}, "[21]": {"test_system": "Haemophilus influenzae", "test": "Antimicrobial activity against Beta-lactamase-positive, ampicillin-cluvulanate-resistant Haemophilus influenzae with Asp350Asn, Met377Ile, Asn526Lys substitutions in penicillin-binding protein 3 by broth microdilution method", "outline": "as §1"}, "[22]": {"test_system": "Haemophilus influenzae", "test": "Antimicrobial activity against Beta-lactamase-positive, ampicillin-cluvulanate-resistant Haemophilus influenzae with Asp350Asn, Met377Ile, Ser385Thr, Asn526Lys substitutions in penicillin-binding protein 3 by broth microdilution method", "outline": "as §1"}, "[23]": {"test_system": "Haemophilus influenzae", "test": "Antimicrobial activity against Beta-lactamase-positive, ampicillin-cluvulanate-resistant Haemophilus influenzae with Asp350Asn, Met377Ile, Ala502Val, Asn526Lys substitutions in penicillin-binding protein 3 by broth microdilution method", "outline": "as §1"}, "[24]": {"test_system": "Haemophilus influenzae", "test": "Antimicrobial activity against Beta-lactamase-positive, ampicillin-cluvulanate-resistant Haemophilus influenzae with Ala502Val, Asn526Lys substitutions in penicillin-binding protein 3 by broth microdilution method", "outline": "as §1"}, "[25]": {"test_system": "Haemophilus influenzae", "test": "Antimicrobial activity against Beta-lactamase-positive, ampicillin-cluvulanate-resistant Haemophilus influenzae with Asp350Asn, Met377Ile, Gly490Glu, Ala502Val, Asn526Lys substitutions in penicillin-binding protein 3 by broth microdilution method", "outline": "as §1"}, "[26]": {"test_system": "Haemophilus influenzae", "test": "Antimicrobial activity against Beta-lactamase-positive, ampicillin-cluvulanate-resistant Haemophilus influenzae with Ala368Thr, Ala502Thr, Asn526Lys substitutions in penicillin-binding protein 3 by broth microdilution method", "outline": "as §1"}, "[27]": {"test_system": "Haemophilus influenzae", "test": "Antimicrobial activity against Beta-lactamase-positive, ampicillin-cluvulanate-resistant Haemophilus influenzae with Asp350Asn, Ser357Asp, Ala437Ser, Ala502Thr, Asn526Lys substitutions in penicillin-binding protein 3 by broth microdilution method", "outline": "as §1"}, "[28]": {"test_system": "Haemophilus influenzae", "test": "Antimicrobial activity against Beta-lactamase-positive, ampicillin-cluvulanate-resistant Haemophilus influenzae with Asp350Asn, Ala502Thr, Asn526Lys substitutions in penicillin-binding protein 3 by broth microdilution method", "outline": "as §1"}, "[29]": {"test_system": "Haemophilus influenzae", "test": "Antimicrobial activity against Beta-lactamase-positive, ampicillin-cluvulanate-resistant Haemophilus influenzae with Ile449Val, Asn526Lys substitutions in penicillin-binding protein 3 by broth microdilution method", "outline": "as §1"}, "[30]": {"test_system": "Haemophilus influenzae", "test": "Antimicrobial activity against Beta-lactamase-positive, ampicillin-cluvulanate-resistant Haemophilus influenzae with Asp350Asn, Ala437Ser substitutions in penicillin-binding protein 3 by broth microdilution method", "outline": "as §1"}}, "data": [{"smiles": "CC1(C)S[C@@H]2[C@H](NC(=O)[C@H](N)c3ccccc3)C(=O)N2[C@H]1C(=O)O", "note": "[AMPICILLIN]", "values": [{"measurement": "MIC50", "setting": "[1]", "value": 16, "unit": "µg/mL"}, {"measurement": "MIC90", "setting": "[1]", "value": 256, "unit": "µg/mL"}, {"measurement": "MIC50", "setting": "[2]", "value": 1, "unit": "µg/mL"}, {"measurement": "MIC90", "setting": "[2]", "value": 1, "unit": "µg/mL"}, {"measurement": "MIC50", "setting": "[3]", "value": 128, "unit": "µg/mL"}, {"measurement": "MIC90", "setting": "[3]", "value": 256, "unit": "µg/mL"}, {"measurement": "MIC50", "setting": "[4]", "value": 2, "unit": "µg/mL"}, {"measurement": "MIC90", "setting": "[4]", "value": 8, "unit": "µg/mL"}, {"measurement": "MIC50", "setting": "[5]", "value": 256, "unit": "µg/mL"}, {"measurement": "MIC90", "setting": "[5]", "value": "> 512", "unit": "µg/mL"}, {"measurement": "MIC", "setting": "[6]", "value": 2, "unit": "µg/mL"}, {"measurement": "MIC", "setting": "[7]", "value": 4, "unit": "µg/mL"}, {"measurement": "MIC", "setting": "[8]", "value": 4, "unit": "µg/mL"}, {"measurement": "MIC", "setting": "[9]", "value": 4, "unit": "µg/mL"}, {"measurement": "MIC", "setting": "[10]", "value": 2.2, "unit": "µg/mL"}, {"measurement": "MIC", "setting": "[11]", "value": 2.2, "unit": "µg/mL"}, {"measurement": "MIC", "setting": "[12]", "value": 2.2, "unit": "µg/mL"}, {"measurement": "MIC", "setting": "[13]", "value": 2.8, "unit": "µg/mL"}, {"measurement": "MIC", "setting": "[14]", "value": 2.8, "unit": "µg/mL"}, {"measurement": "MIC", "setting": "[15]", "value": 2.8, "unit": "µg/mL"}, {"measurement": "MIC", "setting": "[16]", "value": 2.8, "unit": "µg/mL"}, {"measurement": "MIC", "setting": "[17]", "value": 2.7, "unit": "µg/mL"}, {"measurement": "MIC", "setting": "[17]; Haemophilus influenzae, read-out: MIC", "value": 2.7, "unit": "µg/mL"}, {"measurement": "MIC", "setting": "[18]", "value": 5.3, "unit": "µg/mL"}, {"measurement": "MIC", "setting": "[19]", "value": 2, "unit": "µg/mL"}, {"measurement": "MIC", "setting": "[20]", "value": 192, "unit": "µg/mL"}, {"measurement": "MIC", "setting": "[21]", "value": 288, "unit": "µg/mL"}, {"measurement": "MIC", "setting": "[22]", "value": 288, "unit": "µg/mL"}, {"measurement": "MIC", "setting": "[23]", "value": 230, "unit": "µg/mL"}, {"measurement": "MIC", "setting": "[24]", "value": 230, "unit": "µg/mL"}, {"measurement": "MIC", "setting": "[25]", "value": 230, "unit": "µg/mL"}, {"measurement": "MIC", "setting": "[26]", "value": 208, "unit": "µg/mL"}, {"measurement": "MIC", "setting": "[27]", "value": 208, "unit": "µg/mL"}, {"measurement": "MIC", "setting": "[28]", "value": 208, "unit": "µg/mL"}, {"measurement": "MIC", "setting": "[29]", "value": 512, "unit": "µg/mL"}, {"measurement": "MIC", "setting": "[30]", "value": 512, "unit": "µg/mL"}]}, {"smiles": "CC[C@H]1OC(=O)[C@H](C)[C@@H](O[C@H]2C[C@@](C)(OC)[C@@H](O)[C@H](C)O2)[C@H](C)[C@@H](O[C@@H]2O[C@H](C)C[C@H](N(C)C)[C@H]2O)[C@](C)(OC)C[C@@H](C)C(=O)[C@H](C)[C@@H](O)[C@]1(C)O", "note": "[CLARITHROMYCIN]", "values": [{"measurement": "MIC50", "setting": "[1]", "value": 8, "unit": "µg/mL"}, {"measurement": "MIC90", "setting": "[1]", "value": 16, "unit": "µg/mL"}, {"measurement": "MIC50", "setting": "[2]", "value": 8, "unit": "µg/mL"}, {"measurement": "MIC90", "setting": "[2]", "value": 16, "unit": "µg/mL"}, {"measurement": "MIC50", "setting": "[3]", "value": 8, "unit": "µg/mL"}, {"measurement": "MIC90", "setting": "[3]", "value": 16, "unit": "µg/mL"}, {"measurement": "MIC50", "setting": "[4]", "value": 8, "unit": "µg/mL"}, {"measurement": "MIC90", "setting": "[4]", "value": 32, "unit": "µg/mL"}, {"measurement": "MIC50", "setting": "[5]", "value": 8, "unit": "µg/mL"}, {"measurement": "MIC90", "setting": "[5]", "value": 16, "unit": "µg/mL"}]}]}
